“And” between values parts separate entries of the source, which are not always exact repeats. Equal values may be shown once. “Also recorded” adds a separate entry of the source.
Assays:
[1] = test system: primary mouse T cells (AND TCR transgenic), NFAT; assay: NFAT nuclear translocation of AND TCR T cells on pMHC supported bilayers; format: cell-based; conditions: for agonist strength (in words): AND TCR
In short: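 Primary AND TCR-transgenic mouse T cells were retrovirally spinfected with NFAT-GFP (polybrene 4 μg/ml, days 3–4 post-activation) and sorted; most runs used NFAT-mCherry. Cells were added at 37°C onto Ni-chelating supported bilayers carrying His-tagged ICAM-1 (100–200 μm−2) and peptide-loaded MHC (0.1–2 μm−2). Landing was scored by RICM. NFAT activation was the nuclear/cytosolic intensity ratio. Threshold was the density near half-maximal response, with >30 cells per condition over five experiments.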

AND TCR T cells [2] = format: cell-based, mouse
In short: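 For each T cell, binding events and total dwell time were counted from RICM landing to first NFAT translocation. Counts were corrected for undetected prebleached events and for short events (0.8 s up to the time-lapse interval). Costimulation used His10-tagged recombinant murine CD80 ectodomain on the bilayer at 100–300 molecules/μm2. There were 7–15 cells per condition from three to seven experiments.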

AND TCR T cells [3] = format: cell-based, mouse; remark: listed apart in the source
AND TCR [4] = assay: Calculated probability of long-dwelling pMHC-TCR binding events; set-up: species or system mouse; conditions: single exponential unbinding kinetics from mean dwell time
In short: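 The probability that a binding event lasts 40 s was calculated assuming single-exponential unbinding at the fitted, photobleaching-corrected mean dwell time. The 40 s receptor-level threshold came from spatiotemporal correlation analysis of pMHC trajectories grouped into signaling clusters.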

AND TCR [5] = assay: Single-molecule TIRF imaging of pMHC-TCR binding events; set-up: species or system mouse; conditions: for pMHC-TCR binding / mobility under T cell (in words): 37°C, single-molecule TIRF
In short: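 Atto647N-peptide-MHC binding under live T cells was imaged at 37°C by single-molecule TIRF, either at 2.5 mW/cm2 with 20 ms exposures or at 0.1 mW/cm2 with 500 ms exposures. Single-step unbinding was confirmed by Bayesian change-point detection. Dwell-time distributions (>3000 trajectories, ≥25 cells) were fitted to a single exponential and corrected for photobleaching using bilayer pMHC imaged under identical conditions. Bound fraction was normalised to RICM contact area.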

5c.c7 recombinant TCR = 5c.c7 recombinant TCR binding to MCC pMHC; ref [9], [10]; cited from earlier work
[6] = low T102S pMHC density, cells that activated NFAT

In the case of ANERADLIAYLKQASK [T102S pMHC], the “agonist strength (in words)” value [1] is reported as “weak agonist”, the “NFAT activation probability at low density” value ([1]; low T102S density) is reported as 5% and ~ 5% and the “time to NFAT translocation (comparison in words)” value ([1]; low T102S density vs threshold densities) is reported as “took longer to translocate NFAT than those at threshold densities of either MCC or T102S pMHCs”. For the same molecule, the “NFAT activation probability at threshold density” value ([1]; threshold pMHC density) was 32%, the “rate of dwell time accumulation (in words)” value (AND TCR T cells [2]; low T102S density, activating cells vs cells that did not activate) was “indistinguishable from cells that did not active NFAT at threshold densities” and the “number of correlated pMHC tracks, activating cells” value (AND TCR T cells [3]; low T102S pMHC density, 30-s window, cells that activated NFAT) was “between two and nine correlated pMHC tracks”. For the same molecule, the “number of correlated pMHC tracks, nonactivating cells” value (AND TCR T cells [3]; low T102S pMHC density, 30-s window, cells that did not activate NFAT) was “zero to three correlated pMHC tracks”, the “binding events within 2 mm and 30 s of another binding event, activating cells” value (AND TCR T cells [3]; [6]) was 90% and the “effective mean dwell time after spatiotemporal correlation (in words)” value (AND TCR T cells [3]; [6]) was “could resemble long-dwelling MCC pMHC binding inputs in terms of mean dwell time”. The “binding events within the same space and time (2 mm, 30 s), nonactivating cells” value (AND TCR T cells [3]; low T102S pMHC density, cells that did not activate NFAT) was 68%, the “number of spatiotemporally correlated tracks (comparison in words)” value (AND TCR T cells [3]; threshold conditions) was “more spatiotemporally correlated pMHC tracks than those exposed to MCC” and the “probability that a pMHC-TCR binding event dwells for 40 s” value (AND TCR [4]) was 0.02.

With “ANERADLIAYLKQATK [MCC pMHC, Moth cytochrome C 88–103 peptide]” the “pMHC-TCR binding / mobility under T cell (in words)” value (AND TCR [5]) was “bimodal mobility under a T cell (cyan) and unimodal mobility on the free supported membrane; also recorded: a substantial fraction of the all pMHC under the T cell are bound as long-lived species”, the “difference in affinity MCC pMHC vs T102S pMHC” value (AND TCR [5]; range covered by strong and weak agonist) was “fivefold” and the “agonist strength (in words)” value [1] was “strong agonist”. The “probability that a pMHC-TCR binding event dwells for 40 s” value (AND TCR [4]) was 0.43 and the “mean dwell time (<τoff>), 5c.c7 TCR” value (5c.c7 recombinant TCR) was 7.2 s.

With ANERADLIAYPKAATKF [K3 pMHC] the “agonist strength (in words)” value [1] was “moderate agonist”.

With “ANERAELIAYLTQAAKGGSC [null pMHC, reference compound]” the “pMHC-TCR binding / mobility under T cell (in words)” value (AND TCR [5]) was “did not exhibit slowed pMHC-TCR complexes”.

B1: CD80: murine costimulatory ligand CD80 (B7), recombinant, secreted, truncated ectodomain with a flexible linker and decahistidine tag (protein, UniProt Q00609 38-246, looked up)
extracellular domain: VDEQLSKSVKDKVLLPCRYNSPHEDESEDRIYWQKHDKVVLSVIAGKLKVWPEYKNRTLYDNTTYSLIILGLVLSDRGTYSCVVQKKERGTYEVKHLALVKLSIKADFSTPNITESGNPSADTKRITCFASGGFPKPRFSWLENGRELPGINTTISQDPESELYTISSQLDFNTTRNHTIKCLIKYGDAHVSEDFTWEKPPEDPPDSKN
modifications: extracellular domain flexible linker and decahistidine tag
For B1, the “effect of costimulation on activation (in words)” value (AND TCR T cells [2]; CD80 on bilayer, 100 to 300 molecules/μm^2, cells that activated NFAT) was “cells that activated NFAT experienced a decrease in the time to activation, accumulated binding events, and cumulative dwell time”.

— PMC6598675 (Science signaling, 2019)
